From ChEMBL document CHEMBL2417449, “Discovery of the first inhibitors of bacterial enzyme D-aspartate ligase from Enterococcus faecium (Aslfm)” (Eur J Med Chem, 2013)
Each block holds one molecule with its values, some of them ahead of it. Active and inactive are the calls of the source. The rule behind the calls is not given here.

Columns and labels:
Enterococcus faecium [1] = assay: Antimicrobial activity against Enterococcus faecium D344R at 160 ug after 18 hrs by disk diffusion method
Enterococcus faecium [2] = assay: Inhibition of purified Enterococcus faecium D359 His-tagged Aslfm assessed as residual activity preincubated at 100 uM for 2 mins prior to reaction initiation measured after 10 mins by UV/VIS spectrophotometry
Outline: (§1)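 His-tagged Aslfm in 100 mM Tris-HCl pH 8.0, 50 mM MgCl2, 2 mM phosphoenolpyruvate, 0.16 mM NADH, 1 mM ATP, 1 mM D-Asp, 0.005% Triton X-114, with pyruvate kinase and lactate dehydrogenase. Compound in DMSO was preincubated 2 min at 37 °C, and the reaction was started with 0.3 mM UM5K. A340 was followed for 10 min. Duplicates; residual activity is relative to DMSO controls.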

Enterococcus faecium [3] = assay: Inhibition of purified Enterococcus faecium D359 His-tagged Aslfm assessed as residual activity preincubated at 50 uM for 2 mins prior to reaction initiation measured after 10 mins by UV/VIS spectrophotometry
Outline: as §1

[4] = Binding affinity to purified Enterococcus faecium D359 His-tagged Aslfm by kinetic study; settings: in the assay text read “isothermal titration calorimetry” for “kinetic study”
Enterococcus faecium [5] = assay: Binding affinity to purified Enterococcus faecium D359 His-tagged Aslfm by isothermal titration calorimetry method
Outline: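 The ligand (50 µM in buffer with 5% DMSO) was titrated into ~1 µM enzyme (5% DMSO) at 37 °C, 300 rpm, with 5–8 min intervals, to a final ratio of ~12:1. Data were corrected for ligand-into-buffer heats and fitted to a single-binding-site model.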

Enterococcus faecium [6] = assay: Antimicrobial activity against Enterococcus faecium E1636 after 18 hrs by broth microdilution method; format: functional; settings: E1636, 18 h
Enterococcus faecium [7] = assay: Antimicrobial activity against Enterococcus faecium E1679 after 18 hrs by broth microdilution method; format: functional; settings: E1679, 18 h
Enterococcus faecalis = assay: Antimicrobial activity against Enterococcus faecalis ATCC 29212 after 18 hrs by broth microdilution method; format: functional; settings: ATCC 29212, 18 h
Enterococcus faecium [8] = assay: Competitive inhibition of purified Enterococcus faecium D359 His-tagged Aslfm preincubated at 0.75 uM for 2 mins prior to reaction initiation measured after 10 mins by time course assay
Outline: (§2)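 Coupled pyruvate kinase–lactate dehydrogenase assay at 37 °C monitored at 340 nm. Starting conditions: 100 µM ATP, 1 mM D-Asp, 300 µM UDP-MurNAc-pentapeptide, 2 mM phosphoenolpyruvate, 105 µM NADH, enzyme 0.75 or 1 µM, up to six inhibitor concentrations. Progress curves over 10–15 min were fitted to a […] mechanism, with enzyme constants fixed and inhibitor constants fitted. Ki was also measured at ATP 50 and 100 µM.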

Enterococcus faecium [9] = assay: Inhibition of purified Enterococcus faecium D359 His-tagged Aslfm assessed as residual activity preincubated at 250 uM for 2 mins prior to reaction initiation measured after 10 mins by UV/VIS spectrophotometry
Outline: as §1

[10] = Inhibition of purified Enterococcus faecium D359 His-tagged Aslfm preincubated for 2 mins prior to reaction initiation measured after 10 mins by UV/VIS spectrophotometry
Outline: as §1

Enterococcus faecium [11] = assay: Antimicrobial activity against Enterococcus faecium D344R after 18 hrs by macrodilution method
Enterococcus faecium [12] = assay: Competitive inhibition of purified Enterococcus faecium D359 His-tagged Aslfm preincubated for 2 mins prior to reaction initiation measured after 10 mins by time course assay
Outline: as §2

Enterococcus faecium [13] = assay: Competitive inhibition of purified Enterococcus faecium D359 His-tagged Aslfm preincubated at 1 uM for 2 mins prior to reaction initiation measured after 10 mins by time course assay
Outline: as §2

Compound: CC1(C)S[C@@H]2[C@H](NC(=O)[C@H](N)c3ccccc3)C(=O)N2[C@H]1C(=O)O
growth inhibition (GI) (Enterococcus faecium [1]): inactive

Compound: Nc1nc(NCc2ccc3c(c2)OCO3)c2nc[nH]c2n1
Activity (Enterococcus faecium [2]): 84%

Compound: Nc1nc(NCc2cccnc2Cl)c2cn[nH]c2n1
Activity (Enterococcus faecium [2]): 87%

Compound: Nc1nonc1-c1nc2ccccc2n1CC(=O)Nc1ccccc1
Activity (Enterococcus faecium [2]): 89%

Compound: OC(c1ccccc1)(c1ccccc1)c1c[nH]cn1
Activity (Enterococcus faecium [2]): 100%

Compound: O=C(c1ccc(O)nc1)N(Cc1ccco1)Cc1cccs1
Activity (Enterococcus faecium [2]): 93%

Compound: Nc1ncc(C(=O)N(Cc2ccccc2)Cc2ccccc2)o1
Ki [4]: 5 µM
Kb (Enterococcus faecium [5]): 2 ×10⁵ /M
MIC (Enterococcus faecium [6]): > 64 µg/mL
MIC (Enterococcus faecium [7]): > 64 µg/mL
MIC (Enterococcus faecalis): > 64 µg/mL
inhibition (Enterococcus faecium [8]): Active
Activity (Enterococcus faecium [9]): 43%
Ki [10]: 44 µM
MIC (Enterococcus faecium [11]): > 200 µg/mL

Compound: Nc1ncc(C(=O)N(Cc2ccccc2)Cc2ccccc2)s1
Activity (Enterococcus faecium [9]): 80%
MIC (Enterococcus faecium [11]): > 200 µg/mL

Compound: Cc1ccc(F)c(CNc2nc(N)nc3[nH]ncc23)c1F
Activity (Enterococcus faecium [2]): 79%

Compound: Nc1nc(NCc2ccc(F)cc2F)c2cn[nH]c2n1
Activity (Enterococcus faecium [2]): 93%

Compound: Nc1ncc(C(=O)N(Cc2cc(Br)cc(Br)c2)Cc2ccc3[nH]ccc3c2)o1
MIC (Enterococcus faecium [6]): > 64 µg/mL
MIC (Enterococcus faecium [7]): > 64 µg/mL
MIC (Enterococcus faecalis): > 64 µg/mL
inhibition (Enterococcus faecium [12]): Active
Activity (Enterococcus faecium [2]): 44%
Ki [10]: 2.9 µM
MIC (Enterococcus faecium [11]): > 200 µg/mL

Compound: Nc1nc(NCc2c(F)cccc2F)c2cn[nH]c2n1
Activity (Enterococcus faecium [2]): 88%

Compound: CCCCN(Cc1ccccc1)C(=O)c1cnc(N)o1
Activity (Enterococcus faecium [9]): 75%
MIC (Enterococcus faecium [11]): > 200 µg/mL

Compound: Cc1nc(N)sc1C(=O)N(Cc1ccccc1)Cc1ccccc1
Activity (Enterococcus faecium [9]): 82%
MIC (Enterococcus faecium [11]): > 200 µg/mL

Compound: Nc1nc(SCc2c(Cl)cccc2Cl)c2nc[nH]c2n1
Ki [4]: 5 µM
Kb (Enterococcus faecium [5]): 2 ×10⁵ /M
MIC (Enterococcus faecium [6]): > 64 µg/mL
MIC (Enterococcus faecium [7]): > 64 µg/mL
MIC (Enterococcus faecalis): > 64 µg/mL
inhibition (Enterococcus faecium [13]): Active
Activity (Enterococcus faecium [2]): 47%
Ki [10]: 3.2 µM

Compound: O=C(c1cnc(O)cn1)N(Cc1cccs1)CC1CCCO1 (stereo unspecified)
Activity (Enterococcus faecium [2]): 93%

Compound: Nc1ncc(C(=O)NCc2ccc3[nH]ccc3c2)o1
Activity (Enterococcus faecium [9]): 79%
MIC (Enterococcus faecium [11]): > 200 µg/mL

Compound: Nc1nc(NCc2cccc(Cl)c2Cl)c2cn[nH]c2n1
Activity (Enterococcus faecium [2]): 86%

Compound: CCN(Cc1ccncc1)C(=O)c1cnc(N)o1
Activity (Enterococcus faecium [9]): 98%
MIC (Enterococcus faecium [11]): > 200 µg/mL

Compound: Nc1ncc(C(=O)Nc2nc3ccccc3[nH]2)o1
Activity (Enterococcus faecium [9]): 90%
MIC (Enterococcus faecium [11]): > 200 µg/mL

Compound: Nc1ncc(C(=O)N(Cc2ccccn2)Cc2ccccn2)o1
Activity (Enterococcus faecium [9]): 74%
MIC (Enterococcus faecium [11]): > 200 µg/mL

Compound: Nc1nc(NCc2ccc(Cl)cc2Cl)c2cn[nH]c2n1
MIC (Enterococcus faecium [6]): > 64 µg/mL
MIC (Enterococcus faecium [7]): > 64 µg/mL
MIC (Enterococcus faecalis): > 64 µg/mL
inhibition (Enterococcus faecium [12]): Active
Activity (Enterococcus faecium [2]): 69%
Ki [10]: 22 µM

Compound: CCCCN(CCCC)C(=O)c1cnc(N)o1
Activity (Enterococcus faecium [9]): 94%
MIC (Enterococcus faecium [11]): > 200 µg/mL

More lines, now with the values ahead:

Activity (Enterococcus faecium [2]): 83%
Compound: Nc1nc(NCc2ccc(Cl)c(Cl)c2)c2nc[nH]c2n1

Activity (Enterococcus faecium [3]): 94%
Compound: Clc1cccc(Cl)c1CN(Cc1ccccc1)c1ncnc2[nH]cnc12

Activity (Enterococcus faecium [2]): 91%
Compound: CS(=O)(=O)Nc1nc(CC(=O)N(Cc2cccs2)Cc2cccs2)cs1

Activity (Enterococcus faecium [2]): 92%
Compound: Nc1ncc(-c2nnnn2-c2ccccc2)c(-c2ccccc2)n1

Activity (Enterococcus faecium [2]): 85%
Compound: Nc1nc(NCc2ccc(Cl)cc2Cl)c2nc[nH]c2n1

Activity (Enterococcus faecium [2]): 92%
Compound: Cc1ccc(-n2nnnc2-c2cn[nH]c2-c2cccc(C)c2)cc1

Activity (Enterococcus faecium [2]): 95%
Compound: Nc1nnc(P(=O)(c2ccccc2)c2ccccc2)s1

Activity (Enterococcus faecium [2]): 116%
Compound: CN(C(=O)Cn1c(-c2nonc2N)nc2ccccc21)c1ccccc1

MIC (Enterococcus faecium [6]): > 64 µg/mL
MIC (Enterococcus faecium [7]): > 64 µg/mL
MIC (Enterococcus faecalis): > 64 µg/mL
inhibition (Enterococcus faecium [12]): Active
Activity (Enterococcus faecium [2]): 71%
Ki [10]: 35 µM
Compound: Nc1nc(SCc2ccc(Cl)cc2Cl)c2nc[nH]c2n1

Activity (Enterococcus faecium [2]): 89%
Compound: COc1ccc(CNc2nc(N)nc3[nH]cnc23)c(OC)c1

Activity (Enterococcus faecium [2]): 74%
Compound: Nc1nc(NCc2ccc(Cl)s2)c2cn[nH]c2n1

Activity (Enterococcus faecium [2]): 84%
Compound: Nc1nc(NCc2c(F)cccc2Cl)c2cn[nH]c2n1

Activity (Enterococcus faecium [2]): 83%
Compound: c1ccc(CN(Cc2ccccc2)c2ncnc3[nH]cnc23)cc1

Activity (Enterococcus faecium [3]): 110%
Compound: Clc1ccc(CN(Cc2ccccc2)c2ncnc3[nH]cnc23)cc1
